The term ΔTm denotes the change in melting temperature against a reference sample.

The source made the active and inactive calls. The rule behind the calls is not given here.

In data set [1] the test system is Quadruplex DNA. In words: Stabilization of telomeric G-quadruplex DNA in human SiHa cells assessed as levels of metaphase chromosome having at least one telomere end loss at 1 uM after 48 hrs by Tamra-OO-[TTAGGG]3 PNA probe and DAPI staining-based FISH assay relative to control. The format is cell-based. An outline of the steps:
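Metaphase spreads from SiHa cells treated 48 h with 1 µM compound or 0.1% DMSO were hybridized with a telomeric PNA probe and counterstained with DAPI. The share of chromosomes with at least one telomere-free end was scored; mean ± SEM, two-tailed unpaired t test.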

Data set [2] deals with SiHa. In words: Antiproliferative activity against human SiHa cells after 90 hrs by RTCA method. The format is functional, cell-based. An outline of the steps:
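SiHa proliferation was followed by real-time cellular analysis during 90 h of compound treatment at several concentrations.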

Data set [3] concerns Quadruplex DNA. In words: Stabilization of F21T telomeric G-quadruplex DNA (unknown origin) assessed as change in melting temperature at 1 uM by FRET assay. The format is nucleic-acid assay. The essentials:
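FRET melting: 0.2 µM F21T or F10T (FAM/TAMRA-labelled), with or without 1.0 µM ligand, in 10 mM Tris-HCl pH 7.4 with 60 mM KCl. Excitation 470 nm, emission 530 nm, read every 1 °C from 37–99 °C at 1 °C/min with a 30 s hold. ΔTm = Tm(DNA+ligand) − Tm(DNA).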

For data set [4], the system named is SiHa. Kind of data set: Antitumor activity against human SiHa cells xenografted in BALB/C-nu/nu mouse assessed as tumor growth inhibition at 10 mg/kg, ip administered daily for 3 weeks measured post last dose relative to vehicle-treated control. It counts as functional. Particulars: 504 h, read-out: TGI. The essentials: (§1)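 SiHa cells (1×10^7 per 100 µL, serum-free DMEM) were injected subcutaneously. Grown tumors were divided into pieces and implanted into BALB/C-nu/nu mice. Caliper volume (1/2 × L × W²) and body weight were recorded daily; tumors were weighed at the end.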
In general terms: Xenograft models place foreign cells or tissue in a host animal.

Data set [5] has as its system SiHa. In words: Effect on POT1 expression in human SiHa cells at 1 uM after 48 hrs by Western blot method. The format is functional, cell-based. For orientation: In western blotting, separated proteins are transferred to a membrane and probed.
A further data set has as its system U2OS. In words: Induction of telomeric G-quadruplex DNA formation in human U2OS cells assessed as increase in co-localization of BG4/TRF2 foci per nucleus at 2 uM after 24 hrs by DAPI staining-based double immunofluorescence method. The format is cell-based. An outline of the steps: (§2)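 Cells were treated 24 h with 2 µM compound or 0.1% DMSO, then fixed (4% paraformaldehyde), permeabilized (0.5% Triton X-100) and blocked (5% goat serum). Staining used BG4 (80 ng/µL, 37 °C 3 h) with anti-FLAG, and/or γ-H2AX, TRF2 or POT1 antibodies at 4 °C overnight. Alexa 488/555 secondaries and DAPI followed. Foci or co-localized foci per nucleus were counted by confocal microscopy; mean ± SEM, two-tailed unpaired t test.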

Data set [6] concerns Quadruplex DNA. Kind of data set: Stabilization of telomeric G-quadruplex DNA in human U2OS cells assessed as induction of DNA damage response by measuring co-localization of gamma-H2AX and TRF2 foci per nucleus at 2 uM after 24 hrs by DAPI staining-based double immunofluorescence method. It counts as cell-based. The essentials:
as §2

Data set [7] relates to Quadruplex DNA. Kind of data set: Stabilization of telomeric G-quadruplex DNA in human SiHa cells assessed as induction of DNA damage response by measuring gamma-H2AX foci formation per nucleus at 2 uM after 24 hrs by DAPI staining-based immunofluorescence method relative to control. It counts as cell-based. An outline of the steps:
as §2

In data set [8] the test system is Quadruplex DNA. Kind of data set: Stabilization of telomeric G-quadruplex DNA in human SiHa cells assessed as reduction of POT1/TRF2 co-localized foci per nucleus at 2 uM after 24 hrs by DAPI staining-based double immunofluorescence method. The format is cell-based. An outline of the steps: as §2
Data set [9] has as its system SiHa. In words: Induction of apoptosis in human SiHa cells at 2 uM after 96 hrs by annexin V-FITC/propidium iodide staining-based flow cytometric method relative to control. It counts as functional. The essentials:
(§3)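 SiHa cells were treated with compound or DMSO for 96 h, washed, resuspended in binding buffer, and stained with Annexin V-FITC and PI for 15 min in the dark. Apoptotic percentage was measured by flow cytometry; mean ± SEM.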

The subject of data set [10] is Quadruplex DNA. In words: Stabilization of telomeric G-quadruplex DNA in human U2OS cells assessed as increase in BG4 foci per nucleus at 2 uM after 24 hrs by DAPI staining-based immunofluorescence method. The format is cell-based. An outline of the steps:
as §2

Data set [11] deals with Quadruplex DNA. In words: Stabilization of telomeric G-quadruplex DNA in human SiHa cells assessed as increase in phosphorylated ATR expression after 48 hrs by Western blot method. The format is cell-based. The essentials: (§4)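 SiHa cells were treated with compound for 48 h and lysed in RIPA buffer. 20 µg protein was run on 10% SDS-PAGE and transferred to PVDF. Blots were blocked in 3% BSA, probed with primary antibodies (1:1,000, 4 °C 16 h) for p-ATR, p-CHK1 and p-P53, then secondaries (1:2,000, 2 h at room temperature).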

Data set [12] relates to SiHa. In words: Induction of apoptosis in human SiHa cells after 96 hrs by annexin V-FITC/propidium iodide staining-based flow cytometric method. The format is functional, cell-based. An outline of the steps:
as §3
On the technique in general: In flow cytometry, cells or beads pass a laser one at a time.

A short description of data set [13]: Binding affinity to hairpin duplex DNA (unknown origin) at 40 uM by SPR method. The essentials: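 SPR: biotinylated HTG21 or hairpin DNA (200 nM) was folded in 50 mM Tris-HCl pH 7.4 with 100 mM KCl and captured to about 1,000 RU on an NLC chip against a blank reference cell. Ligand at 0.625–40 µM was injected at 25 µL/min (400 s association, 300 s dissociation) at 25 °C. The chip was regenerated with 1 M KCl and blank sensorgrams were subtracted.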

The subject of data set [14] is Quadruplex DNA. Kind of data set: Stabilization of F21T telomeric G-quadruplex DNA (unknown origin) at 1 uM in presence of non-fluorescent duplex DNA ds26 by FRET assay. The format is nucleic-acid assay. An outline of the steps:
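Competition FRET: 0.2 µM F21T with 1 µM ligand, plus or minus unlabelled duplex ds26 at 3 µM (15-fold) or 10 µM (50-fold), in 10 mM Tris-HCl pH 7.4 with 60 mM KCl. Melting monitored at 470/530 nm over 37–99 °C.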

In the next data set the test system is Mus musculus. In words: Toxicity in BALB/C-nu/nu mouse xenografted with human SiHa cells assessed as decrease in body weight at 10 to 20 mg/kg, ip administered daily for 3 weeks measured everyday during compound dosing. The format is organism-based. Particulars: in vivo, 504 h. The essentials:
as §1

The test system of data set [15] is Quadruplex DNA. Kind of data set: Stabilization of telomeric G-quadruplex DNA in human SiHa cells assessed as increase in phosphorylated p53 expression after 48 hrs by Western blot method. It counts as cell-based. The essentials:
as §4

`CN(C)CCCNc1cc2nc(/C=C3\C(=O)Nc4cc(N5CCN(C)CC5)ccc43)[nH]c(=O)c2cc1F`: the Activity with Quadruplex DNA [1] was 31%; with SiHa [2], “Dose-dependent effect”; in the data set on SiHa [9] it was 60%; in the data set with Quadruplex DNA [11] it was “Dose-dependent effect”; in the data set on SiHa [12], “Dose-dependent effect”; in the data set on Mus musculus, “Non-Toxic”. The Activity result in the data set with Quadruplex DNA [15] was “Dose-dependent effect”. Further, in the data set with Quadruplex DNA [3], the shift in melting temperature (ΔTm) was 23.5 °C. For the same compound, the inhibition in vivo at 10 mg/kg in the data set on SiHa [4] was 29%. The result (in the data set with SiHa [5]; in data set [13]) was inactive. Further, the result with U2OS, in the data set on Quadruplex DNA [6], in the data set with Quadruplex DNA [8], in the data set on Quadruplex DNA [10] and in the data set on Quadruplex DNA [14] was Active. Further, the fold change (FC) with Quadruplex DNA [7] stood at 3.

The values above are taken from ChEMBL document CHEMBL4177752, “Discovery of Novel Schizocommunin Derivatives as Telomeric G-Quadruplex Ligands That Trigger Telomere Dysfunction and the Deoxyribonucleic Acid (DNA) Damage Response” (J Med Chem, 2018).
